According to ChEMBL document CHEMBL4007456, “Heterocyclyl Tetracyclines. 1. 7-Trifluoromethyl-8-Pyrrolidinyltetracyclines: Potent, Broad Spectrum Antibacterial Agents with Enhanced Activity against Pseudomonas aeruginosa” (2017):
Values after ≈ are worked out from the molar mass of the structure shown.

Legend:
Format in all cases: functional
Klebsiella pneumoniae [1] = assay: Antibacterial activity against gram-negative Klebsiella pneumoniae KP153 harboring tet(A) by CLSI method
Outline: (§1)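 CLSI broth microdilution MIC in fresh cation-adjusted Mueller Hinton broth, supplemented with defibrinated horse blood where appropriate. Compounds serially diluted in sterile deionized water. Runs accepted when comparator antibiotics against ATCC quality-control strains fell within recommended ranges.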

Proteus mirabilis [2] = assay: Antibacterial activity against gram-negative Proteus mirabilis PM122 by CLSI method
Outline: (§2)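 Defibrinated horse blood added where appropriate. Compounds serially diluted in sterile deionized water. Strains from ATCC unless otherwise noted. Runs accepted when comparator antibiotics fell within QC ranges for ATCC quality control strains.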

Pseudomonas aeruginosa [3] = assay: Antibacterial activity against gram-negative Pseudomonas aeruginosa PA169 by CLSI method; outline: as §2
Acinetobacter baumannii = assay: Antibacterial activity against gram-negative Acinetobacter baumannii AB250 by CLSI method
Outline: as §2, with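 “Broth microdilution MIC per CLSI in cation-adjusted Mueller Hinton broth, prepared fresh and held at 4 °C. Defibrinated” for “Defibrinated”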

[4] = system: Stenotrophomonas maltophilia; assay: Antibacterial activity against gram-negative Stenotrophomonas maltophilia SM256 by CLSI method
Outline: as §2, with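 “Broth microdilution MIC per CLSI in cation-adjusted Mueller Hinton broth, prepared fresh and held at 4 °C. Defibrinated” for “Defibrinated”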

Burkholderia cenocepacia = assay: Antibacterial activity against gram-negative Burkholderia cenocepacia BC240 by CLSI method; outline: as §2
Staphylococcus aureus [5] = assay: Antibacterial activity against gram-positive Staphylococcus aureus SA101 by CLSI method
Outline: as §2, with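 “Broth microdilution MIC per CLSI in cation-adjusted Mueller Hinton broth, prepared fresh and held at 4 °C. Defibrinated” for “Defibrinated”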

Staphylococcus aureus [6] = assay: Antibacterial activity against gram-positive Staphylococcus aureus SA161 harboring tet(M) by CLSI method; outline: as §1
Staphylococcus aureus [7] = assay: Antibacterial activity against gram-positive Staphylococcus aureus SA158 harboring tet(K) by CLSI method; outline: as §1
Enterococcus faecalis [8] = assay: Antibacterial activity against gram-positive Enterococcus faecalis EF159 harboring tet(M) by CLSI method; outline: as §1
Streptococcus pneumoniae [9] = assay: Antibacterial activity against gram-positive Streptococcus pneumoniae SP160 harboring tet(M) by CLSI method; outline: as §1
Streptococcus pneumoniae [10] = assay: Antibacterial activity against gram-positive Streptococcus pneumoniae SP193 by CLSI method
Outline: as §2, with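 “Broth microdilution MIC per CLSI in cation-adjusted Mueller Hinton broth, prepared fresh and held at 4 °C. Defibrinated” for “Defibrinated”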

Escherichia coli [11] = assay: Antibacterial activity against gram-negative Escherichia coli EC107 by CLSI method
Outline: as §2, with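 “Broth microdilution MIC per CLSI in cation-adjusted Mueller Hinton broth, prepared fresh and held at 4 °C. Defibrinated” for “Defibrinated”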

Escherichia coli [12] = assay: Antibacterial activity against gram-negative Escherichia coli EC155 harboring tet(A) by CLSI method; outline: as §1
Enterococcus faecalis [13] = assay: Antibacterial activity against gram-positive Enterococcus faecalis EFs327 harboring tet(M) by CLSI method; outline: as §1
Enterococcus faecium = assay: Antibacterial activity against gram-positive Enterococcus faecium EFm404 harboring tet(M) by CLSI method; outline: as §1
Klebsiella pneumoniae [14] = assay: Antibacterial activity against gram-negative Klebsiella pneumoniae KP457 harboring blacTX-M-15 extended spectrum beta-lactamase gene by CLSI method; outline: as §1
Proteus mirabilis [15] = assay: Antibacterial activity against gram-negative Proteus mirabilis PM385 by CLSI method
Outline: as §2, with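 “Broth microdilution MIC per CLSI in cation-adjusted Mueller Hinton broth, prepared fresh and held at 4 °C. Defibrinated” for “Defibrinated”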

Pseudomonas aeruginosa [16] = assay: Antibacterial activity against gram-negative Pseudomonas aeruginosa PA555 by CLSI method
Outline: as §2, with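 “Broth microdilution MIC per CLSI in cation-adjusted Mueller Hinton broth, prepared fresh and held at 4 °C. Defibrinated” for “Defibrinated”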

Enterobacter cloacae = assay: Antibacterial activity against gram-negative Enterobacter cloacae EC1603 harboring tet(A) by CLSI method; outline: as §1

Structure (SMILES) | MIC (Klebsiella pneumoniae [1]) | MIC (Proteus mirabilis [2]) | MIC (Pseudomonas aeruginosa [3]) | MIC (Acinetobacter baumannii) | MIC [4] | MIC (Burkholderia cenocepacia) | MIC (Staphylococcus aureus [5]) | MIC (Staphylococcus aureus [6]) | MIC (Staphylococcus aureus [7]) | MIC (Enterococcus faecalis [8]) | MIC (Streptococcus pneumoniae [9]) | MIC (Streptococcus pneumoniae [10]) | MIC (Escherichia coli [11]) | MIC (Escherichia coli [12]) | MIC (Enterococcus faecalis [13]) | MIC (Enterococcus faecium) | MIC (Klebsiella pneumoniae [14]) | MIC (Proteus mirabilis [15]) | MIC (Pseudomonas aeruginosa [16]) | MIC (Enterobacter cloacae)
CN(C)[C@@H]1C(O)=C(C(N)=O)C(=O)[C@@]2(O)C(O)=C3C(=O)c4c(O)cc(-c5cccnc5)c(Cl)c4C[C@H]3C[C@@H]12 | > 32 µg/mL | 16 µg/mL (≈ 30.4 µM) | > 32 µg/mL | > 32 µg/mL | 2 µg/mL (≈ 3.8 µM) | 8 µg/mL (≈ 15.2 µM) | 0.125 µg/mL (≈ 0.238 µM) | 1 µg/mL (≈ 1.9 µM) | 0.125 µg/mL (≈ 0.238 µM) | 1 µg/mL (≈ 1.9 µM) | 8 µg/mL (≈ 15.2 µM) | 0.25 µg/mL (≈ 0.475 µM) | 2 µg/mL (≈ 3.8 µM) | > 32 µg/mL | – | – | – | – | – | –
CC1CCC(c2cc(O)c3c(c2C(F)(F)F)C[C@H]2C[C@H]4[C@H](N(C)C)C(O)=C(C(N)=O)C(=O)[C@@]4(O)C(O)=C2C3=O)N1 (some centres undefined) | – | – | – | 0.5 µg/mL (≈ 0.884 µM) | 0.25 µg/mL (≈ 0.442 µM) | 4 µg/mL (≈ 7.07 µM) | 0.125 µg/mL (≈ 0.221 µM) | 1 µg/mL (≈ 1.77 µM) | ≤ 0.0156 µg/mL | – | ≤ 0.0156 µg/mL | – | ≤ 0.0156 µg/mL | 0.5 µg/mL (≈ 0.884 µM) | 1 µg/mL (≈ 1.77 µM) | 0.25 µg/mL (≈ 0.442 µM) | 0.25 µg/mL (≈ 0.442 µM) | 0.5 µg/mL (≈ 0.884 µM) | 8 µg/mL (≈ 14.1 µM) | 8 µg/mL (≈ 14.1 µM)
CN(C)[C@@H]1C(O)=C(C(N)=O)C(=O)[C@@]2(O)C(O)=C3C(=O)c4c(O)cc([C@@H]5CCCN5)cc4C[C@H]3C[C@@H]12 | – | – | – | > 32 µg/mL | 32 µg/mL (≈ 66.2 µM) | > 32 µg/mL | 4 µg/mL (≈ 8.27 µM) | > 32 µg/mL | 0.5 µg/mL (≈ 1.03 µM) | – | 8 µg/mL (≈ 16.5 µM) | – | 0.25 µg/mL (≈ 0.517 µM) | 4 µg/mL (≈ 8.27 µM) | > 32 µg/mL | 16 µg/mL (≈ 33.1 µM) | 0.5 µg/mL (≈ 1.03 µM) | 0.25 µg/mL (≈ 0.517 µM) | 16 µg/mL (≈ 33.1 µM) | 4 µg/mL (≈ 8.27 µM)
COc1c(C2CCCN2)cc(O)c2c1C[C@H]1C[C@H]3[C@H](N(C)C)C(O)=C(C(N)=O)C(=O)[C@@]3(O)C(O)=C1C2=O (some centres undefined) | – | – | – | > 32 µg/mL | > 32 µg/mL | > 32 µg/mL | 8 µg/mL (≈ 15.6 µM) | > 32 µg/mL | 2 µg/mL (≈ 3.89 µM) | – | 4 µg/mL (≈ 7.79 µM) | – | 2 µg/mL (≈ 3.89 µM) | > 32 µg/mL | 32 µg/mL (≈ 62.3 µM) | 16 µg/mL (≈ 31.2 µM) | 2 µg/mL (≈ 3.89 µM) | 4 µg/mL (≈ 7.79 µM) | 32 µg/mL (≈ 62.3 µM) | > 32 µg/mL
CC1CCNC1c1cc(O)c2c(c1C(F)(F)F)C[C@H]1C[C@H]3[C@H](N(C)C)C(O)=C(C(N)=O)C(=O)[C@@]3(O)C(O)=C1C2=O (some centres undefined) | – | – | – | 1 µg/mL (≈ 1.77 µM) | 0.5 µg/mL (≈ 0.884 µM) | 4 µg/mL (≈ 7.07 µM) | 0.125 µg/mL (≈ 0.221 µM) | 8 µg/mL (≈ 14.1 µM) | ≤ 0.0156 µg/mL | – | ≤ 0.0156 µg/mL | – | ≤ 0.0156 µg/mL | 2 µg/mL (≈ 3.54 µM) | 1 µg/mL (≈ 1.77 µM) | 0.5 µg/mL (≈ 0.884 µM) | 1 µg/mL (≈ 1.77 µM) | 2 µg/mL (≈ 3.54 µM) | 8 µg/mL (≈ 14.1 µM) | 2 µg/mL (≈ 3.54 µM)
CC(C)N1CCC[C@H]1c1cc(O)c2c(c1C(F)(F)F)C[C@H]1C[C@H]3[C@H](N(C)C)C(O)=C(C(N)=O)C(=O)[C@@]3(O)C(O)=C1C2=O | – | – | – | 2 µg/mL (≈ 3.37 µM) | 4 µg/mL (≈ 6.74 µM) | 16 µg/mL (≈ 27 µM) | 0.125 µg/mL (≈ 0.211 µM) | 2 µg/mL (≈ 3.37 µM) | 0.0625 µg/mL (≈ 0.105 µM) | – | ≤ 0.0156 µg/mL | – | 0.125 µg/mL (≈ 0.211 µM) | 1 µg/mL (≈ 1.68 µM) | 0.5 µg/mL (≈ 0.842 µM) | 0.25 µg/mL (≈ 0.421 µM) | 8 µg/mL (≈ 13.5 µM) | 4 µg/mL (≈ 6.74 µM) | 32 µg/mL (≈ 53.9 µM) | 16 µg/mL (≈ 27 µM)
CN(C)[C@@H]1C(O)=C(C(N)=O)C(=O)[C@@]2(O)C(O)=C3C(=O)c4c(O)cc([C@@H]5CCCN5CC5CC5)c(C(F)(F)F)c4C[C@H]3C[C@@H]12 | – | – | – | 4 µg/mL (≈ 6.6 µM) | 4 µg/mL (≈ 6.6 µM) | 16 µg/mL (≈ 26.4 µM) | 0.5 µg/mL (≈ 0.826 µM) | 1 µg/mL (≈ 1.65 µM) | 0.125 µg/mL (≈ 0.206 µM) | – | 0.0312 µg/mL (≈ 0.0515 µM) | – | 1 µg/mL (≈ 1.65 µM) | 2 µg/mL (≈ 3.3 µM) | 1 µg/mL (≈ 1.65 µM) | 1 µg/mL (≈ 1.65 µM) | 16 µg/mL (≈ 26.4 µM) | 8 µg/mL (≈ 13.2 µM) | > 32 µg/mL | 32 µg/mL (≈ 52.8 µM)
CCN1CCC[C@H]1c1cc(O)c2c(c1C(F)(F)F)C[C@H]1C[C@H]3[C@H](N(C)C)C(O)=C(C(N)=O)C(=O)[C@@]3(O)C(O)=C1C2=O | – | – | – | 1 µg/mL (≈ 1.73 µM) | 1 µg/mL (≈ 1.73 µM) | 8 µg/mL (≈ 13.8 µM) | 0.0312 µg/mL (≈ 0.0538 µM) | 1 µg/mL (≈ 1.73 µM) | ≤ 0.0156 µg/mL | – | ≤ 0.0156 µg/mL | – | ≤ 0.0156 µg/mL | 0.5 µg/mL (≈ 0.863 µM) | 0.5 µg/mL (≈ 0.863 µM) | 0.125 µg/mL (≈ 0.216 µM) | 4 µg/mL (≈ 6.9 µM) | 4 µg/mL (≈ 6.9 µM) | 32 µg/mL (≈ 55.2 µM) | 4 µg/mL (≈ 6.9 µM)
CN(C)[C@@H]1C(O)=C(C(N)=O)C(=O)[C@@]2(O)C(O)=C3C(=O)c4c(O)cc(C5CCCN5)c(OC(F)(F)F)c4C[C@H]3C[C@@H]12 (some centres undefined) | – | – | – | 2 µg/mL (≈ 3.52 µM) | 2 µg/mL (≈ 3.52 µM) | 8 µg/mL (≈ 14.1 µM) | 0.125 µg/mL (≈ 0.22 µM) | 2 µg/mL (≈ 3.52 µM) | ≤ 0.0156 µg/mL | – | ≤ 0.0156 µg/mL | – | ≤ 0.0156 µg/mL | 8 µg/mL (≈ 14.1 µM) | 1 µg/mL (≈ 1.76 µM) | 0.125 µg/mL (≈ 0.22 µM) | 0.25 µg/mL (≈ 0.441 µM) | 1 µg/mL (≈ 1.76 µM) | 8 µg/mL (≈ 14.1 µM) | 16 µg/mL (≈ 28.2 µM)
